Test results: ChEMBL document CHEMBL1811868, “Structure-activity relationship of 2-hydroxy-2-aryl-2,3-dihydro-imidazo[1,2-a]pyrimidinium salts and 2N-substituted 4(5)-aryl-2-amino-1H-imidazoles as inhibitors of biofilm formation by Salmonella Typhimurium and Pseudomonas aeruginosa” (Bioorg Med Chem, 2011)

Tests used:
Salmonella typhimurium = experiment: Antimicrobial activity against Salmonella Typhimurium ATCC 14028 assessed as inhibition of biofilm formation after 24 hrs by spectrophotometry; type: functional, organism-based, Salmonella enterica subsp. enterica serovar Typhimurium; conditions: for IC50: Salmonella enterica, ATCC 14028, 24 h
Summary of the method: (§1)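 Static peg-lid biofilm prevention assay. Twofold serial dilutions in TSB diluted 1/20, 2–3 repeats per compound. Overnight S. Typhimurium ATCC14028 (LB-grown) or P. aeruginosa PA14 (TSB-grown) cultures were diluted 1:100, giving ~10^6 cells/well, then incubated 24 h at 25 °C without shaking. Pegs were PBS-washed, stained 30 min with 0.1% crystal violet, extracted with 30% acetic acid and read at OD570. IC50 was fitted from the concentration gradient.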

Pseudomonas aeruginosa = experiment: Antimicrobial activity against Pseudomonas aeruginosa PA14 assessed as inhibition of biofilm formation after 24 hrs by spectrophotometry; type: functional, organism-based; conditions: PA14, 24 h; summary of the method: as §1

Structure (SMILES) | IC50 (Salmonella typhimurium) | IC50 (Pseudomonas aeruginosa) | inhibition (INH) (Salmonella typhimurium)
CCCCCCCCCCCCCN1c2nccc[n+]2C[C@@]1(O)c1ccc(Cl)cc1 | 316 µM | > 800 µM | –
CCCCCCCCNc1ncc(-c2ccc(Cl)cc2)[nH]1 | > 400 µM | 1.6 µM | –
CCCCCCCCCNc1ncc(-c2ccc(Cl)cc2)[nH]1 | > 800 µM | – | –
CCCCCCCCN1c2nccc[n+]2C[C@@]1(O)c1ccc(Cl)c(Cl)c1 | 7.1 µM | – | –
c1ccc2c(-c3cnc(NCc4ccc5c(c4)OCO5)[nH]3)cccc2c1 | – | 10.5 µM | –
CCCCCCCCCCN1c2nccc[n+]2C[C@@]1(O)c1ccc(F)cc1 | 20 µM | – | –
CCCCNc1ncc(-c2ccc([N+](=O)[O-])cc2)[nH]1 | 702 µM | > 800 µM | –
CCCCCCN1c2nccc[n+]2C[C@@]1(O)c1ccccc1 | 102 µM | 406 µM | –
CCCCCNc1ncc(-c2ccc(Cl)cc2)[nH]1 | > 400 µM | 6.3 µM | –
CCCCCCCCN1c2nccc[n+]2C[C@@]1(O)c1ccc(-c2ccc(-c3ccccc3)cc2)cc1 | 52.8 µM | 336 µM | –
CC(C)CN1c2nccc[n+]2C[C@@]1(O)c1ccccc1 | 131 µM | 289 µM | –
CCNc1ncc(-c2ccc([N+](=O)[O-])cc2)[nH]1 | 171 µM | 104 µM | –
Clc1ccc(-c2cnc(NC3CCCCC3)[nH]2)cc1 | > 800 µM | 25 µM | –
COc1ccc(CN2c3nccc[n+]3C[C@@]2(O)c2ccc(Br)cc2)cc1 | 110 µM | – | –
CCCCCCCCCCCCCCN1c2nccc[n+]2C[C@@]1(O)c1ccc(Cl)cc1 | > 800 µM | > 800 µM | –
CCCCCCCCN1c2nccc[n+]2C[C@@]1(O)c1ccc(SC)cc1 | 13.2 µM | 36.5 µM | –
O[C@@]1(c2ccccc2)C[n+]2cccnc2N1C1CCC1 | 493 µM | > 400 µM | –
CCCCCCCCNc1ncc(-c2ccc(Cl)c(Cl)c2)[nH]1 | 118 µM | > 800 µM | 50%
CNc1ncc(-c2ccc(F)c(F)c2)[nH]1 | 602 µM | – | –
CCCCCCCCCCN1c2nccc[n+]2C[C@@]1(O)c1ccc(Cl)c(Cl)c1 | 32.4 µM | – | –
O[C@@]1(c2ccccc2)C[n+]2cccnc2N1Cc1ccccc1 | 212 µM | – | –
CNc1ncc(-c2ccc(O)cc2)[nH]1 | 160 µM | – | –

More lines, main results first:

IC50 (Salmonella typhimurium) | IC50 (Pseudomonas aeruginosa) | Structure (SMILES) | inhibition (INH) (Salmonella typhimurium)
698 µM | > 400 µM | CN1c2nccc[n+]2C[C@@]1(O)c1ccc([N+](=O)[O-])cc1 | –
211 µM | 41.5 µM | CC(C)(C)N1c2nccc[n+]2C[C@@]1(O)c1ccc([N+](=O)[O-])cc1 | –
579 µM | > 800 µM | CCN1c2nccc[n+]2C[C@@]1(O)c1ccc([N+](=O)[O-])cc1 | –
225 µM | 170 µM | CN1c2nccc[n+]2C[C@@]1(O)c1ccc(Cl)cc1 | –
6.7 µM | 36.9 µM | CCCCCCCN1c2nccc[n+]2C[C@@]1(O)c1ccc(Cl)cc1 | –
7.6 µM | – | CCCCCCCCN1c2nccc[n+]2C[C@@]1(O)c1ccc(F)cc1 | –
322 µM | 192 µM | CC(C)CN1c2nccc[n+]2C[C@@]1(O)c1ccc([N+](=O)[O-])cc1 | –
540 µM | > 400 µM | CC(C)N1c2nccc[n+]2C[C@@]1(O)c1ccccc1 | –
293 µM | 145 µM | CCCCN1c2nccc[n+]2C[C@@]1(O)c1ccc([N+](=O)[O-])cc1 | –
466 µM | 192 µM | CC(C)N1c2nccc[n+]2C[C@@]1(O)c1ccc([N+](=O)[O-])cc1 | –
174 µM | – | O=[N+]([O-])c1ccc([C@]2(O)C[n+]3cccnc3N2Cc2ccccc2)cc1 | –
314 µM | – | CCCCN1c2nccc[n+]2C[C@@]1(O)c1ccc(OC)cc1 | –
90.1 µM | – | CCCCN1c2nccc[n+]2C[C@@]1(O)c1ccc(Br)cc1 | –
163 µM | – | CCCCN1c2nccc[n+]2C[C@@]1(O)c1ccc(F)cc1 | –
13.7 µM | 79.8 µM | CCCCCCN1c2nccc[n+]2C[C@@]1(O)c1ccc(Cl)cc1 | –
10.5 µM | – | CCCCCCCCN1c2nccc[n+]2C[C@@]1(O)c1ccc(OC)cc1 | –
564 µM | – | CN1c2nccc[n+]2C[C@@]1(O)c1cccc([N+](=O)[O-])c1 | –
1820 µM | – | CN1c2nccc[n+]2C[C@@]1(O)c1ccc(F)cc1 | –
